Key:
[1] = system: HL-60; assay: Inhibition of Ca2+-induced mitochondrial permeability transition in human HL60 cells at 50 uM after 40 mins relative to control; assay type: functional; conditions: HL-60, 40 min
Outline: (§1)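 Mitochondria were isolated from human leukaemia HL-60 cells, which were grown in RPMI1640 with 5% heat-inactivated FBS and penicillin/streptomycin at 37 °C under 5% CO2. Swelling was then triggered with 250 µM CaCl2 (final) and followed as the change in OD540 at 30 °C. Inhibition % at 40 min was scaled between no-CaCl2 (100%) and CaCl2-only (0%) controls.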

[2] = system: HL-60; assay: Inhibition of Ca2+-induced mitochondrial permeability transition in human HL60 cells at 25 uM after 40 mins relative to control; assay type: functional; conditions: HL-60, 40 min; outline: as §1

Row | SMILES | inhibition at 50 µM [1] [%] | inhibition at 25 µM [2] [%]
1 | Nc1cccc(CN2C(=O)CN(NC(=O)c3ccc(-c4ccc(Cl)cc4)o3)C2=O)c1 | 20 | –
2 | Nc1ccc(CN2C(=O)CN(NC(=O)c3ccc(-c4cc(Cl)cc(Cl)c4)o3)C2=O)cc1 | 46 | –
3 | O=C(NN1CC(=O)N(Cc2ccncc2)C1=O)c1ccc(-c2cc(Cl)cc(Cl)c2)o1 | 8.7 | –
4 | Nc1cccc(CN2C(=O)CN(NC(=O)c3ccc(-c4cccc(C(F)(F)F)c4)o3)C2=O)c1 | – | 6.5
5 | O=C1CN(/N=C/c2ccc(-c3ccc([N+](=O)[O-])cc3)o2)C(=O)N1 [DANTROLENE SODIUM] | – | 13
6 | Nc1cccc(CN2C(=O)CN(NC(=O)c3ccc(-c4ccccc4)o3)C2=O)c1 | 19 | –
7 | CN1C(=O)CN(NC(=O)c2ccc(-c3cc(Cl)cc(Cl)c3)o2)C1=O | – | 8.5
8 | CN1C(=O)CN(/N=C/c2ccc(-c3cccc(Cl)c3)o2)C1=O | – | 6
9 | Nc1cccc(CN2C(=O)CN(NC(=O)c3ccc(-c4cccc(Cl)c4)o3)C2=O)c1 | – | 16
10 | Nc1cccc(CN2C(=O)CN(NC(=O)c3ccc(-c4cc(Cl)cc(Cl)c4)o3)C2=O)c1 | 48 | 35
11 | Nc1cccc(CN2C(=O)CN(/N=C/c3ccc(-c4cc(Cl)cc(Cl)c4)o3)C2=O)c1 | – | 14
12 | Nc1cccc(CN2C(=O)CN(NC(=O)c3ccc(-c4cccc(Br)c4)o3)C2=O)c1 | 11 | –
13 | CN1C(=O)CN(/N=C/c2ccc(-c3cc(Cl)cc(Cl)c3)o2)C1=O | – | 23
14 | Nc1cccc(CN2C(=O)CN(/N=C/c3ccc(-c4cccc(Cl)c4)o3)C2=O)c1 | – | 14
15 | CN1C(=O)CN(NC(=O)c2ccc(-c3cccc(Cl)c3)o2)C1=O | – | 2
16 | O=C(NN1CC(=O)N(Cc2cccnc2)C1=O)c1ccc(-c2cc(Cl)cc(Cl)c2)o1 | 71 | –
